The source made the active and inactive calls.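 The calls were made as follows, unless noted: active = NADPH fluorescence slope more negative than the mean of all samples by about 3 SD, 99.7% confidence; inactive = the rest.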

Usually inhibition stands for the change of the read-out against control, counted positive when it falls.

Experiment [1] in a line: inhibitors of TNFa-induced NFkB p65 translocation, primary screen, imaging, HUVEC, MLSMR starter and 10KST1 sets (AID 438;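 active = inhibition above 20% together with a positive visual image hit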;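 also: compound added about 3h40 before a 20 min TNFalpha stimulation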;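 as to inhibition: signal is the nuclear over cytoplasmic p65 intensity ratio per well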). The note with it: HUVEC TNFa-induced p65 nuclear translocation; cell count: measured here: nuclei count (cytotoxicity indicator), at 2.08 µM; inhibition: at 2 µM, stronger effect = higher value, 0% TNFa-plus-vehicle, 100% no-TNFa wells.
The nature of experiment [2]: inhibitors of mutant huntingtin aggregation, primary screen, imaging, exon1htt(103Q)mCFP cells, high-content imaging (AID 483;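 active = visual image review flags a hit and inhibition of aggregation exceeds 20%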;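 also: compound exposure lasted 3 days before fixation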;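 as to nuclei count: percent of the per-plate median nuclei count of sample wells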). The note with it: exon1htt(103Q)mCFP cell line, aggregate imaging, at 2 µM; inhibition of aggregation: stronger effect = higher value; nuclei count: measured here: cell count, toxicity.
The nature of experiment [3]: inhibitors of E-selectin induction by TNFa, primary screen, imaging, HUVEC, immunofluorescence, MLSMR starter and 10KST1 sets (AID 487;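 active = visually confirmed hit in the image check and inhibition above 20%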;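 as to inhibition: signal is fraction of cell area covered by stained E-selectin grains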;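 as to nuclei count: 100% = median nuclei count of all wells on the same plate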). The settings on record: HUVEC TNFalpha-induced E-selectin immunofluorescence imaging, at 2 µM; inhibition: stronger effect = higher value; nuclei count: measured here: cell number, toxicity.
Experiment [4] has as its target Voltage-gated potassium channel subunit beta-2 (Rattus norvegicus) (UniProt P62483). Nature of the experiment: KvBeta enzyme negative modulators, primary screen, biochemical, NADPH fluorescence (AID 622;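 active = fluorescence slope higher than the sample average by over 3 SD, cut at about -0.22 in these data, passing the limit was not always enough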;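 also: slope of raw intensity against log time taken from 70 to 1610 s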). The settings on record: recombinant KvBeta, 4-cyanobenzaldehyde reduction, at 10 µM, stronger effect = higher value.
The target is the same in experiment [5]. Nature of the experiment: KvBeta positive modulators, primary screen, biochemical, NADPH fluorescence (AID 623).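 Also: fluorescence intensity change per second fitted from 20 to 320 s.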 The note with it: Recombinant KvBeta, NADPH fluorescence decrease slope, 10 min; at 10 µM; stronger effect = lower value.
Experiment [6] has as its target Muscarinic acetylcholine receptor M4 (Homo sapiens) (UniProt P08173). Nature of the experiment: compounds altering M4/GIRK thallium flux, either direction, primary screen, M4 allosteric agonist project, cell-based, HEK293 M4/GIRK, BTC-AM (AID 625;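 active = fluorescence slope after compound addition differing from the mean of all tested samples at 99.7% confidence, mostly higher but some lower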;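 also: thallium influx through GIRK channels coupled to M4 in HEK293 cells with BTC-AM dye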). The settings on record: at 10 µM, actives lie on both sides. The gist of the method: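 System: HEK293 cells with M4 receptor and GIRK channels | Incubation: Cells overnight at 37 °C, BTC-AM loading 1 h, reads 2 min total | Technique: Kinetic BTC-AM fluorescence sampled at 1 Hz, 10 s pre-addition baseline | Measure: Post-addition slope, 15–24 s, of baseline-normalized fluorescence | Control set: Carbachol positive, DMSO negative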

Experiment [7] can be described thus: inhibitors of Sendai virus-induced IRF3 signaling, primary screen, TLR/RLR signaling modifier project, cell-based, Sendai virus stimulus, luciferase, 10K MLSCN set (AID 602276;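 active = inhibition at or above 50% at 10 µM; inactive = inhibition below 50%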;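 also: firefly luciferase from ISG56 promoter only with Renilla not read in this screen; 0% = Sendai virus plus DMSO and 100% = medium plus DMSO without virus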). The settings on record: HEK293 RL24 IRF3 luciferase reporter, at 10 µM, stronger effect = higher value.
Experiment [8] in a line: inhibitors of poly I:C-induced TLR3 signaling, primary screen, cell-based, poly I:C stimulus, luciferase, 10K MLSCN set (AID 602277;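 active = inhibition of the reporter signal at or above 50%; inactive = inhibition below 50%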). The note with it: HEK293-TLR3 RL24 IRF3 luciferase reporter, at 10 µM, stronger effect = higher value. A general note: In a reporter assay the amount or activity of a reporter protein is the signal.

Chain of Voltage-gated potassium channel subunit beta-2 (Rattus norvegicus) (P62483 whole entry, looked up): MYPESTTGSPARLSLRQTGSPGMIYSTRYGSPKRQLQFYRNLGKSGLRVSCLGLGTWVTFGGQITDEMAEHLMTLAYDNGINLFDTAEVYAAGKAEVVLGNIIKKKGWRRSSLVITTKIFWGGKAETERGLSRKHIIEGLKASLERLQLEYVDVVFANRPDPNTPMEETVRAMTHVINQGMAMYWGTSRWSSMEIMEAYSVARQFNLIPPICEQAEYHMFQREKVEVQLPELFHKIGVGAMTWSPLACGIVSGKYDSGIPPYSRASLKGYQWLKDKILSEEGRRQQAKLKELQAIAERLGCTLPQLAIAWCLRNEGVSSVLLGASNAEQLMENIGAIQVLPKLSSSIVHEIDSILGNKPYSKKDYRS
Chain of Muscarinic acetylcholine receptor M4 (Homo sapiens) (P08173 whole entry, looked up): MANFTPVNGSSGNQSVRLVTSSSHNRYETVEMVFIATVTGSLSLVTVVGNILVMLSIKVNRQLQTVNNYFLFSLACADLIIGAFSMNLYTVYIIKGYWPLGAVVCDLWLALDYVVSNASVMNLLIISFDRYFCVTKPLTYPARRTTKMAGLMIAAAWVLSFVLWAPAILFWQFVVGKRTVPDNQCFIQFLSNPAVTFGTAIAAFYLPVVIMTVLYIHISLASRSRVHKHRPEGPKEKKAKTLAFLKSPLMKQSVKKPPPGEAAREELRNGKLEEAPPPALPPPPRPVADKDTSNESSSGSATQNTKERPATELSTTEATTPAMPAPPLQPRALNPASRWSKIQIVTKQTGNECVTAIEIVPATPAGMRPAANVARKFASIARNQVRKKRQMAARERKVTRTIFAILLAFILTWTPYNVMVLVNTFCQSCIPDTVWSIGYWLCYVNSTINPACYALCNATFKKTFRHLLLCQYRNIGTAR

As to `CCOC(=O)N1CCN(C(=O)c2ccc3c(=O)n(CCc4ccccc4)c(=O)[nH]c3c2)CC1`, in experiment [1], the cell count was determined as 784. Moreover, the inhibition in experiment [1] was -7.8% (inactive); in experiment [3], -60% (inactive); in experiment [7], -16.4% (inactive); in experiment [8], -40% (inactive). The inhibition of aggregation in experiment [2] is 5.4% (inactive). In addition, the nuclei count in experiment [2] was 111%; in experiment [3] it was 115%. In addition, the fluorescence slope in experiment [4] is -0.307 (inactive); in experiment [6], 0.00774 (inactive). Also, the NADPH fluorescence slope in experiment [5] is 4.7e-06 (inactive).
For the molecule `CCN(C(=O)c1cc2cc3ccc(C)cc3nc2o1)c1ccc(OC)cc1`, in experiment [1], the cell count was 225. The inhibition in experiment [1] was -1.3% (inactive); in experiment [3], -11% (inactive); in experiment [7], -25.1% (inactive); in experiment [8], -79.8% (inactive). Also, the inhibition of aggregation in experiment [2] was 0.1% (inactive). The results for the nuclei count in experiment [2] and in experiment [3] were 107% and 106%, respectively. For the same molecule, the results for the fluorescence slope in experiment [4] and in experiment [6] were -0.431 (inactive) and 0.00704 (inactive), respectively. Moreover, in experiment [5], the NADPH fluorescence slope was -1.6e-05 (inactive).
For the molecule `O=C(NC(C(=O)c1ccccc1)n1ccc(=O)[nH]c1=O)c1ccccc1` (centres undefined), the cell count in experiment [1] was 596. Moreover, the inhibition in experiment [1] was -5.6% (inactive); in experiment [3], -6.1% (inactive); in experiment [7], 6.2% (inactive); in experiment [8] it was 12% (inactive). Further, the inhibition of aggregation in experiment [2] is -13% (inactive). Further, the nuclei count in experiment [2] and in experiment [3] was 104% in each case. Moreover, the fluorescence slope in experiment [4] was -0.449 (inactive); in experiment [6], 0.00666 (inactive). Also, the NADPH fluorescence slope in experiment [5] was -9.3e-05 (inactive).
Take `O=C(CSc1nnc(-c2cccnc2)o1)OC1CCCCC1`: the cell count in experiment [1] is 695. Besides, the inhibition in experiment [1] is -3.9% (inactive); in experiment [3] it was -54.6% (inactive); in experiment [7], 15.3% (inactive); in experiment [8], 16.2% (inactive). Further, in experiment [2], the inhibition of aggregation was 22.6% (inactive). Besides, the nuclei count in experiment [2] worked out at 95.8%; in experiment [3], 126%. Also, the values for the fluorescence slope in experiment [4] and in experiment [6] were -0.517 (inactive) and 0.0051 (inactive), respectively. Besides, the NADPH fluorescence slope in experiment [5] was 3.9e-05 (inactive).
As for `CCn1nnnc1SCC(=O)Nc1nnc(C(C)C)s1`, the cell count in experiment [1] was found to be 324. Besides, the inhibition is -3% (inactive) in experiment [1], 1% (inactive) in experiment [3], 5.57% (inactive) in experiment [7] and -1.53% (inactive) in experiment [8]. Moreover, in experiment [2], the inhibition of aggregation was 21.9% (inactive). Moreover, the results for the nuclei count in experiment [2] and in experiment [3] were 96.2% and 116%, respectively. The fluorescence slope in experiment [4] is -0.361 (inactive); in experiment [6], 0.0049 (inactive). Further, in experiment [5], the NADPH fluorescence slope is -4.7e-05 (inactive).
With `CCOC(=O)CNc1ccc2c(c1)OCO2`, the cell count in experiment [1] amounted to 368. Moreover, the inhibition in experiment [1] was -7.7% (inactive); in experiment [3] it was -105% (inactive); in experiment [7], 8.79% (inactive); in experiment [8], 12.5% (inactive). In addition, the inhibition of aggregation in experiment [2] was 8.3% (inactive). The nuclei count in experiment [2] was 99.8%; in experiment [3], 118%. The values for the fluorescence slope in experiment [4] and in experiment [6] were -0.488 (inactive) and 0.00399 (inactive), respectively. For the same molecule, the NADPH fluorescence slope in experiment [5] was -0.000182 (inactive).
For the molecule `CCOc1cc(C(=O)NCC2CCCO2)cc(OCC)c1OCC` (centres undefined), in experiment [1], the cell count is 430. In addition, the inhibition was -9.3% (inactive) in experiment [1], -133% (inactive) in experiment [3], 15.1% (inactive) in experiment [7] and 9.52% (inactive) in experiment [8]. For the same molecule, the inhibition of aggregation in experiment [2] was -3.9% (inactive). The nuclei count in experiment [2] is 106%; in experiment [3], 102%. Further, the fluorescence slope in experiment [4] is -0.213 (inactive); in experiment [6], 0.00818 (inactive). Moreover, the NADPH fluorescence slope in experiment [5] was -3.4e-05 (inactive).
Turning to `CS(=O)(=O)N(CC(=O)NC1CC1)c1cccc(F)c1`, the cell count in experiment [1] came to 387. The inhibition was -2.3% (inactive) in experiment [1], -44.3% (inactive) in experiment [3], 8.69% (inactive) in experiment [7] and 14.7% (inactive) in experiment [8]. The inhibition of aggregation in experiment [2] was 0.3% (inactive). For the same molecule, the nuclei count in experiment [2] and in experiment [3] was 113% throughout. For the same molecule, the values for the fluorescence slope in experiment [4] and in experiment [6] were -0.555 (inactive) and 0.00595 (inactive), respectively. Besides, the NADPH fluorescence slope in experiment [5] is -5e-05 (inactive).
On to `CCCCCC1NC(=O)NC1CCCCCC(=O)O` (centres undefined), for which the cell count in experiment [1] is 457. Besides, the inhibition in experiment [1] is 0% (inactive); in experiment [3] it was -129% (inactive); in experiment [7], 14.6% (inactive); in experiment [8], 18.6% (inactive). For the same molecule, the inhibition of aggregation in experiment [2] is 11.7% (inactive). Moreover, the nuclei count in experiment [2] was found to be 103%; in experiment [3] it was 123%. The fluorescence slope in experiment [4] is -0.577 (inactive); in experiment [6] it was 0.00606 (inactive). Further, in experiment [5], the NADPH fluorescence slope was -5.6e-05 (inactive).
For the molecule `CCCc1cc(-c2n[nH]c(C)c2-c2ccc(C(=O)OCC)o2)c(O)cc1O`, in experiment [1], the cell count is 651. For the same molecule, the inhibition in experiment [1] is 2% (inactive); in experiment [3] it was -35.2% (inactive); in experiment [7], 12.8% (inactive); in experiment [8], 17.9% (inactive). In addition, the inhibition of aggregation in experiment [2] is -2.2% (inactive). Besides, the nuclei count was determined as 88.5% in experiment [2] and 113% in experiment [3]. Besides, the fluorescence slope in experiment [4] was -0.571 (inactive); in experiment [6], 0.00514 (inactive). In addition, the NADPH fluorescence slope in experiment [5] is -2e-05 (inactive).
Consider `COc1ccc(OC)c(S(=O)(=O)NCCO)c1`, for which the cell count in experiment [1] came out at 217. In addition, the inhibition in experiment [1] is -7.9% (inactive); in experiment [3] it was 33.4% (inactive); in experiment [7] it was 16% (inactive); in experiment [8], 24.6% (inactive). Also, in experiment [2], the inhibition of aggregation is 11% (inactive). Further, the nuclei count in experiment [2] amounted to 112%; in experiment [3], 102%. Also, the fluorescence slope in experiment [4] was -0.567 (inactive); in experiment [6], 0.00652 (inactive). Moreover, the NADPH fluorescence slope in experiment [5] is -2.1e-05 (inactive).
With `CCOC(=O)c1ccc(NC(=O)CSc2ncccn2)cc1`, the cell count in experiment [1] amounted to 366. For the same molecule, the inhibition in experiment [1] is 10.7% (inactive); in experiment [3], -62.8% (inactive); in experiment [7] it was -20.7% (inactive); in experiment [8], -63.9% (inactive). Moreover, the inhibition of aggregation in experiment [2] was -25% (inactive). In addition, the results for the nuclei count in experiment [2] and in experiment [3] were 101% and 100%, respectively. For the same molecule, the results for the fluorescence slope in experiment [4] and in experiment [6] were -0.532 (inactive) and 0.0039 (inactive), respectively. The NADPH fluorescence slope in experiment [5] was -0.000128 (inactive).
With `CN(C)C(=O)CSc1nnc([C@H](Cc2c[nH]c3ccccc23)NC(=O)OC(C)(C)C)o1`, the cell count in experiment [1] turned out to be 375. The inhibition is 2.2% (inactive) in experiment [1], -35.8% (inactive) in experiment [3], 18.2% (inactive) in experiment [7] and 23.4% (inactive) in experiment [8]. Further, the inhibition of aggregation in experiment [2] was -9.3% (inactive). In addition, the nuclei count in experiment [2] was determined as 108%; in experiment [3], 112%. Also, the fluorescence slope in experiment [4] was -0.634 (inactive); in experiment [6], 0.00313 (inactive). Moreover, in experiment [5], the NADPH fluorescence slope is -2.1e-05 (inactive).
Regarding `COc1ccc(NC(=O)N2CCC(O)(c3cccnc3)CC2)c(OC)c1`, the cell count in experiment [1] amounted to 643. The inhibition in experiment [1] was -6.3% (inactive); in experiment [3], -161% (inactive); in experiment [7], 10.9% (inactive); in experiment [8], 12.7% (inactive). Further, the inhibition of aggregation in experiment [2] is 13% (inactive). For the same molecule, the nuclei count in experiment [2] was found to be 88.6%; in experiment [3] it was 145%. In addition, the values for the fluorescence slope in experiment [4] and in experiment [6] were -0.558 (inactive) and 0.00818 (inactive), respectively. In experiment [5], the NADPH fluorescence slope is -3.4e-05 (inactive).

These data come from PubChem BioAssay.
